# From ChEMBL document CHEMBL1145688, “New sesquiterpene hydroquinones from a Taiwanese marine sponge Polyfibrospongia australis” (J Nat Prod, 1997)
# What was measured:
# Assay type in all cases: functional, cell-based
# A549 = assay: Cytotoxicity against human A549 cells after 6 days by MTT assay; conditions: A549, 144 h
# How it was run: (§1)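 Modified MTT colorimetric assay. Cells seeded at 1000 cells/well and exposed to twofold serial dilutions of compound. Incubation ran 6 days for A-549 and 3 days for KB-16 and P-388. MTT (1 mg/mL) was then added for 5 h at 37 °C, formazan dissolved in DMSO, and absorbance read at 540 nm. IC50 is the concentration giving a 50% absorbance reduction versus untreated cells.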
# P388 = assay: Cytotoxicity against mouse P388 cells after 3 days by MTT assay; conditions: P388, 72 h; how it was run: as §1
# [1] = Cytotoxicity against human KB16 cells after 3 days by MTT assay; conditions: KB16, 72 h; how it was run: as §1
SMILES,IC50 (A549) [µg/mL],IC50 (P388) [µg/mL],IC50 [1] [µg/mL]
C=C1CCC[C@H]2[C@](CO)(Cc3cc(C(=O)OC)cc(OC)c3O)[C@@H](C)CC[C@]12C [POLYFIBROSPONGOL B],1,1,2
C=C1CCC[C@H]2[C@](COC(C)=O)(Cc3cc(C(=O)OC)cc(OC)c3OC(C)=O)[C@@H](C)CC[C@]12C [POLYFIBROSPONGOL B DIACETATE],> 50,> 50,> 50
C=C1CCC[C@H]2[C@](C)(Cc3cc(C(=O)OC)cc(O)c3O)[C@@H](C)CC[C@]12C [DICTYOCERATIN A],0.7,1.4,1.4
C=C1CCC[C@H]2[C@](C)(Cc3cc(C(=O)OC)cc(OC(C)=O)c3OC(C)=O)[C@@H](C)CC[C@]12C,1.5,1.9,1.8
C=C1CCC[C@H]2[C@](C)(Cc3cc(C(=O)OC)cc(OC)c3O)[C@@H](C)CC[C@]12C [POLYFIBROSPONGOL A],0.6,0.7,1.4
C=C1CCC[C@H]2[C@](C)(CC3=C(O)C(=O)C=C(OC)C3=O)[C@@H](C)CC[C@]12C [ILIMAQUINONE],0.4,0.2,0.7
C=C1CCC[C@H]2[C@](C)(Cc3cc(C(=O)OC)cc(OC)c3OC(C)=O)[C@@H](C)CC[C@]12C [POLYFIBROSPONGOL A MONOACETATE],3.1,3.4,2.1
